Test results published in paper PMC4111568 (Bioorganic & medicinal chemistry, 2011).

System: CWR22rv-1 cells
Experiment: Cell death of CWR22rv-1 prostate cancer cells
Type: cell-based, human
Details: 25 μM, after 24 h
In short: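 CWR22Rv1 cells were seeded at 300,000 cells/well in RPMI 1640 with 10% FBS, 2.5 mM L-glutamine and penicillin-streptomycin at 37 °C, 5% CO2, then serum-starved overnight. Test compound (DMSO stock, diluted in serum-free RPMI) was applied in triplicate for 24–72 h. Cells were trypsinised, fixed in 70% ethanol, treated with RNase (5 μg/mL), stained with propidium iodide (50 μg/mL), and DNA content/cell-cycle fractions were measured by flow cytometry.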

SMILES: CCCCCCCC(O)(C(N)=O)c1cccc(Cl)c1 (racemic) [(±)-1, 2-(3-chlorophenyl)-2-hydroxynonanamide]
- cell death: marginal effects
